# Source: PubChem (Sanford-Burnham Center for Chemical Genomics)
# LMPTP block: LMPTP (human) inhibition; P24666; recombinant LMPTP-A, OMFP fluorogenic substrate, fluorescence intensity; inhibition, % at 20 µM; 360,000 compounds, 0.22% hits;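 active means compounds that cut the enzyme signal by at least half of the control window in the single-dose screen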;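 further: plate controls were DMSO wells with enzyme plus substrate for no effect and substrate without enzyme for full effect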
#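 Test system: LMPTP-A phosphatase enzyme. Amount: LMPTP-A at 0.625 nM final in the reaction. Reagent: OMFP substrate, 400 µM final. Times: 50 min at room temperature. Signal: endpoint fluorescence intensity from OMFP dephosphorylation. Read-out basis: % inhibition. Benchmarks: no-enzyme and uninhibited controls.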
# Scp-1 inhibitor: inhibitors of human Scp-1 phosphatase; inhibition, % at 20 µM; Q9GZU7; Recombinant Scp1, phosphopeptide, malachite green phosphate absorbance; 340,000 compounds, 0.88% hits;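 active means inhibition above about 50% at 20 µM, limit read from the data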;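 further: plate controls were DMSO wells with enzyme for no effect and wells lacking enzyme for full effect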
#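 Test system: SCP-1 phosphatase catalytic domain, residues 76-261 | Compound dosing: One concentration, 20 µM, with 1.0% DMSO | Schedule: 45 min room-temperature reaction, 5 min colour, 30 min stabiliser | Detection: Absorbance at 630 nm | Read-out basis: % inhibition of SCP-1 phosphate liberation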
# DNMT1 block: inhibitors of human DNMT1; P26358; DNMT1 molecular beacon, Hinp1I cleavage, fluorescence; inhibition (reported as % activation of signal), % at 10 µM; 360,000 compounds, 0.83% hits; in the data active means inhibition above about 50%
# STEP inh: inhibitors of human striatal-enriched phosphatase STEP | inhibition, % at 20 µM | 360,000 compounds, 0.25% hits | recombinant STEP, OMFP fluorogenic substrate, fluorescence | AID 588621;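 active means inhibition at 20 µM, scaled per plate between control wells, above about 37%, limit read from the data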;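 further: 0% = DMSO with enzyme and substrate and 100% = substrate only without enzyme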
# Target sequence (P54829 whole entry, looked up): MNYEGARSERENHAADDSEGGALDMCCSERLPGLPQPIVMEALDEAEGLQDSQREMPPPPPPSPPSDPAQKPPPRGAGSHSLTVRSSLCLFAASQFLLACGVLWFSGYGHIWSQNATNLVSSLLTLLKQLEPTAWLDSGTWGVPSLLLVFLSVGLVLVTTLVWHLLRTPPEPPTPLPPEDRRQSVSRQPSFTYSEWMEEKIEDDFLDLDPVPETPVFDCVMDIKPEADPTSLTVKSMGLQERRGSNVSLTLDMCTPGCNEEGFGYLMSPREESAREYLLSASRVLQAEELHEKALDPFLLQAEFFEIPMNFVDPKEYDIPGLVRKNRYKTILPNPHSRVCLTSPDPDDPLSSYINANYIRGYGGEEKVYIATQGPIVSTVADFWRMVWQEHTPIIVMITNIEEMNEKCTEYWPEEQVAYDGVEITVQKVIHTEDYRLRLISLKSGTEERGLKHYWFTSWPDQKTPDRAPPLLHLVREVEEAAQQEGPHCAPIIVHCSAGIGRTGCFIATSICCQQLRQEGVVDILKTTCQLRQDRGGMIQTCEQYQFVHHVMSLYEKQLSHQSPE
#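 Test system: STEP tyrosine phosphatase / Reagent: OMFP at 25 µM / Doses: 20 µM, 1% DMSO / Read-out: percent inhibition scaled to no-enzyme and uninhibited-enzyme controls, plate-pattern corrected / Detection: FITC-channel fluorescence of OMFP product / Medium: Bis-Tris buffer pH 6.0, 2.5 mM DTT, 0.005% Tween 20 / Schedule: 20 min at room temperature, dark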
# SUMO1 PPI mod: SUMO1-SIM interaction modulation; 360,000 compounds, 0.33% hits; AID 602429; SUMO1 binding to a labelled peptide, TR-FRET, 1 h; inhibition, % at 20 µM; P63165; in the data active means inhibition above about 37%
# The depositor's hits bear a star; i = inactive; x = no result given; + = active, no number. A selection: hits, their analogues and other compounds. The true share with any hit is near 1.7%.
SMILES,LMPTP block,Scp-1 inhibitor,DNMT1 block,STEP inh,SUMO1 PPI mod
O=C(CSc1nnc(SCc2ccc(Cl)cc2)s1)N/N=C/c1c[nH]c2ccccc12,11,16,70*,3,42*
Cc1ccc(-c2nnn(CC(=O)Nc3ccc(S(=O)(=O)N4CCC(C)CC4)cc3)n2)cc1,1,-11,48,2,-1
COc1ccc2c(c1O)Cc1ccccc1C2=O,-1,-3,-24,2,55*
Cc1ccc(-n2nc3ccc(NC(=O)c4ccco4)cc3n2)cc1,3,-12,36,3,29
O=C(O)C1Nc2c(C(=O)N3CCOCC3)cccc2C2C=CCC12 (stereo not drawn),-2,51*,107*,10,29
CCOC(=O)C1=C(C)N=c2s/c(=C/c3ccc(OCC(=O)O)cc3)c(=O)n2C1c1cc(OC)c(OC)c(OC)c1 (stereo not drawn),-2,4,12,1,-5
CCN1/C(=C/c2cccc[n+]2C)Sc2ccc(OC)cc21,2,109*,1,-1,-43
CCc1ccc(/C=C2\SC(=S)N(CCCC(=O)Nc3ccc(C(=O)O)cc3)C2=O)cc1,64*,9,1,16,-24
Cn1cnc2c1c(=O)n(Cc1cccc(Br)c1)c(=O)n2C,-2,-7,-1,-2,5
CCCCN1C=C(C(=O)OC)C(c2ccccc2Cl)C(C(=O)OC)=C1,0,-10,1,1,46*
CC(=O)c1c(C)[nH]c(C(=O)OCC(=O)N2CCc3ccccc32)c1C,0,6,50*,-4,-5
COc1ccc(C(=O)C2CCCN(C(=O)c3cc(C(C)C)no3)C2)cc1F (stereo not drawn),0,-7,3,-2,-1
Oc1ccc(C=NNC(=S)Nc2ccc(F)cc2)c(O)c1,1,-10,-5,-5,53*
Oc1ccc(NCc2ccccc2OCc2ccccc2F)cc1,16,-6,-42,10,59*
COc1cccc(NC(=O)CN(C)C(=O)[C@@H]2CCCN2C(=O)c2cccs2)c1,0,-9,1,1,4
COc1ccc(-c2cc(=O)oc3cc(OCC(=O)Nc4ccccn4)ccc23)cc1,6,-9,-4,0,43*
CC1(C)Cc2c(sc(NC(=O)C(C)(C)C)c2C#N)C(C)(C)N1,0,3,-1,1,-2
Cc1ccc(NC(=O)Nn2cnnc2)cc1Cl,0,-6,2,-2,49*
COc1ccccc1OCC(=O)Nc1ccncc1,-3,-6,1,0,5
O=C(O)CCCCCNc1nc(-c2ccccc2)nc2ccccc12,59*,-5,1,1,12
O=C1NC(=O)/C(=C/c2ccc(-c3cccc([N+](=O)[O-])c3)o2)S1,28,4,6,5,55*
Cc1ccc(S(=O)(=O)Nc2cccc3c2O[C@H](CN(C)Cc2ccc(-c4ccccc4)cc2)[C@@H](C)CN([C@H](C)CO)C3=O)cc1,5,1,-19,-3,1
O=C(/C=C/c1ccco1)NCC(=O)N/N=C/c1ccc(Cl)cc1,-1,1,1,0,-14
COc1ccc(C=C2SC(=S)NC2=O)cc1,-2,11,-1,-4,-7
COc1ccc(C(O)c2ncc(-c3ccccc3F)[nH]2)cc1 (stereo not drawn),0,x,51*,1,12
SMILES,LMPTP block,Scp-1 inhibitor,DNMT1 block,STEP inh,SUMO1 PPI mod
Cc1coc2cc3oc(=O)c(CC(=O)N[C@@H](CC(C)C)C(=O)O)c(C)c3cc12,0,-9,18,0,5
CCN(CC)c1ccc2cc(C(N)=O)c(=O)oc2c1,-1,9,1,-6,-22
Nc1[nH]c(=O)nc2snnc12,3,0,5,1,6
COC(=O)c1cc(C(=O)N2CCN(c3ccccc3OC)CC2)cc([N+](=O)[O-])c1,1,-3,0,1,-16
O=S(=O)(Cc1ccccc1)Nn1cnnc1,5,-6,-2,0,60*
N=C1CCC(=N)c2c1c(O)c1ccccc1c2O,31,42,76*,6,44*
Cc1ccc(NC2CCCCC2NS(=O)(=O)c2ccc(Cl)cc2)cc1 (stereo not drawn),1,1,-3,-2,-3
COC(=O)c1cccc(Nc2nc(-c3cccnc3)nc3ccccc23)c1,-21,1,-9,1,46*
CN(C(=O)c1ccc(NC(=O)Cc2ccc(NC(=O)C3CCCN(C(=O)CCc4ccccc4)C3)cc2)cc1)C1CCCC1 (stereo not drawn),1,-4,-11,3,1
COCCNc1nc(NCc2cnc(C)cn2)c2sccc2n1,53*,x,-2,2,-8
COc1ccc(/C=N/Nc2nc(C(=O)O)cs2)cc1,64*,41,9,18,6
N#CC1(NC(=O)COC(=O)c2cc(O)c3ccccc3c2O)CCCCC1,2,85*,-20,0,-9
O=C(c1ccc(Br)cc1)N1CCN(Cc2ccccc2)CC1,-2,-2,-1,2,1
COc1ccc(C(=O)Oc2ccc(/C=N/NC(=O)c3ccccc3OC)cc2[N+](=O)[O-])cc1,1,1,17,0,-4
OCCn1ccc(-c2ccccc2OCc2ccc(F)cc2)n1,-2,-2,4,-2,-3
O=P(CCO)(c1ccccc1)c1ccccc1,0,-5,-1,0,1
CCn1c(=O)cc(OCC(=O)NCc2ccc(C)o2)c2ccccc21,2,-6,-8,2,3
CN(C)c1ccc(C=c2c3ccccc3n3c2cc(-c2ccc(Cl)cc2)[n+]3C)cc1,52*,7,35,4,-112
CC(C)Nc1ccc(Nc2ccnc3cc4ccccc4cc23)cc1,22,-4,66*,4,-69
Cc1[nH]c(=O)c(C#N)cc1-c1csc(-c2ccccc2)n1,60*,9,15,-2,6
S=C(NC1CCCCC1)N1CCN(C2CCCCC2)CC1,-2,0,3,-2,-3
CCN1C(=O)c2cccc3c(N)ccc(c23)C1=O,-11,17,124*,-108,-105
CCc1cccc(NC(=O)Cc2cn(C)c3ccccc23)c1,3,-13,-3,30,2
